Converted amounts (≈) assume the structure as drawn. The source made the active and inactive calls. The rule behind the calls is not given here.
How the values were obtained:
Staphylococcus aureus [1] = experiment: Antimicrobial activity against methicillin-resistant Staphylococcus aureus HAR24 by Etest; format: functional
Method in brief: (§1)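 Etest (manufacturer's method) and population analysis: overnight cultures serially diluted and plated on TSA with increasing oxacillin or BPR, CFU counted after 48 h at 37°C. Colonies from subpopulations growing at high oxacillin or BPR were picked, restreaked on antibiotic-free TSA for three passages, then retested by population analysis.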

Staphylococcus aureus [2] = experiment: Antimicrobial activity against vancomycin-intermediate Staphylococcus aureus JH9 obtained from bacteremic patient by Etest; format: functional
Method in brief: (§2)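 Etest and population analysis: overnight cultures plated on TSA with increasing vancomycin, oxacillin or BPR, CFU counted after 48 h at 37°C. For VRSA strains, vancomycin plates also run with constant 1 µg/ml BPR. Vancomycin Etest read after overnight 37°C incubation on TSA with or without 1 µg/ml BPR.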

Staphylococcus aureus [3] = experiment: Antimicrobial activity against methicillin-resistant Staphylococcus aureus USA300 by Etest; format: functional; method in brief: as §1
Staphylococcus aureus [4] = experiment: Antimicrobial activity against methicillin-resistant Staphylococcus aureus BK2529 assessed as concentration required for minimum inhibition of oxacillin-resistant subpopulation growth by Etest; format: functional; method in brief: as §1
Staphylococcus aureus [5] = experiment: Antimicrobial activity against methicillin-resistant Staphylococcus aureus HAR24 assessed as concentration required for minimum inhibition of BRP-resistant subpopulation growth; format: functional; method in brief: as §1
Staphylococcus aureus [6] = experiment: Antimicrobial activity against methicillin-resistant Staphylococcus aureus BK2464 assessed as concentration required for minimum inhibition of oxacillin-resistant subpopulation growth by Etest; format: functional; method in brief: as §1
[7] = target: T1, Penicillin-binding protein 4 (Staphylococcus aureus (strain COL)) (UniProt A0A0H2WY27); experiment: Displacement of benzyl-[14C]penicillin from Staphylococcus aureus PBP4 by in vitro competitive assay; details: Staphylococcus aureus subsp. aureus COL
T1 sequence (whole entry): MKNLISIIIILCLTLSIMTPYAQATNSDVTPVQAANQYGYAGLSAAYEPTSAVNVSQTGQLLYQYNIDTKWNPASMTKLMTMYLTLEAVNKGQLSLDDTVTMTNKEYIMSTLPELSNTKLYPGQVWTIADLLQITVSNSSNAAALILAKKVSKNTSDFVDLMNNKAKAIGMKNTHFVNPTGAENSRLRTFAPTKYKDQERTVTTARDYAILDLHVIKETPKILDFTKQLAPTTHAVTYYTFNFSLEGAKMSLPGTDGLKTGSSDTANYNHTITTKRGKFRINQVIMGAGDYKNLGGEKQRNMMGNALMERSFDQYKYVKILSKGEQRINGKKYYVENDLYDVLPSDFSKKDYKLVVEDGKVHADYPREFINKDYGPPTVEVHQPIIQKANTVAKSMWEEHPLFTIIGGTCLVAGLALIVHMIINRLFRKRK
Method in brief: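 Membranes came from late-exponential cells of RU130, a PBP 2 insertional mutant of COL. Samples of 150 µg protein were preincubated with increasing drug concentrations for 10 min at 30°C, then labeled with benzyl[14C]penicillin at 20 µg/ml for 10 min at 37°C. The reaction was stopped with excess unlabeled benzylpenicillin in SDS. Read-out was SDS-PAGE with phosphor-screen exposure for 2 weeks.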

Staphylococcus aureus [8] = experiment: Antimicrobial activity against methicillin-resistant Staphylococcus aureus BK2464 by Etest; format: functional; method in brief: as §1
Staphylococcus aureus [9] = experiment: Antimicrobial activity against methicillin-resistant Staphylococcus aureus COL assessed as concentration required for bacterial subpopulation growth; format: functional; method in brief: as §1
Staphylococcus aureus [10] = experiment: Antimicrobial activity against methicillin-resistant Staphylococcus aureus HPV107 assessed as concentration required for minimum inhibition of oxacillin-resistant subpopulation growth by Etest; format: functional; method in brief: as §1
Staphylococcus aureus [11] = experiment: Displacement of benzyl-[14C]penicillin from Staphylococcus aureus PBP2 RU130 mutant by in vitro competitive assay; details: COL
Method in brief: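 Membranes from PBP 2 insertional mutant RU130 (Tn551 in transpeptidase domain), late exponential phase, 150 µg protein, preincubated with increasing oxacillin or BPR 10 min at 30°C. Then labelled with 20 µg/ml benzyl[14C]penicillin 10 min at 37°C and stopped with excess unlabelled penicillin in SDS. SDS-PAGE with phosphor screen exposure for 2 weeks.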

Staphylococcus aureus [12] = experiment: Antimicrobial activity against methicillin-resistant Staphylococcus aureus HDE288 assessed as concentration required for minimum inhibition of BRP-resistant subpopulation growth by Etest; format: functional; method in brief: as §1
Staphylococcus aureus [13] = experiment: Antimicrobial activity against vancomycin-intermediate Staphylococcus aureus Mu50 by Etest; format: functional; method in brief: as §2
Staphylococcus aureus [14] = experiment: Antimicrobial activity against methicillin-resistant Staphylococcus aureus HAR22 assessed as concentration required for bacterial subpopulation growth; format: functional; method in brief: as §1
Staphylococcus aureus [15] = experiment: Antimicrobial activity against methicillin-resistant Staphylococcus aureus HAR24 assessed as concentration required for minimum inhibition of oxacillin-resistant subpopulation growth by Etest; format: functional; method in brief: as §1
Staphylococcus aureus [16] = experiment: Antimicrobial activity against methicillin-resistant Staphylococcus aureus HPV107 assessed as concentration required for bacterial subpopulation growth; format: functional; method in brief: as §1
Staphylococcus aureus [17] = experiment: Antimicrobial activity against methicillin-resistant Staphylococcus aureus USA300 assessed as concentration required for bacterial subpopulation growth; format: functional; method in brief: as §1
Staphylococcus aureus [18] = experiment: Antimicrobial activity against oxacillin-resistant Staphylococcus aureus COLVA harboring Tn1546 transposon by Etest; format: functional; method in brief: as §2
Staphylococcus aureus [19] = experiment: Antimicrobial activity against methicillin-resistant Staphylococcus aureus E2125 assessed as concentration required for bacterial subpopulation growth; format: functional; method in brief: as §1
Staphylococcus aureus [20] = experiment: Antimicrobial activity against methicillin-resistant Staphylococcus aureus E2125 assessed as concentration required for minimum inhibition of oxacillin-resistant subpopulation growth by Etest; format: functional; method in brief: as §1
[21] = target: T2, MecA (Staphylococcus aureus) (UniProt Q7DHH4); experiment: Inhibition of methicillin-resistant Staphylococcus aureus COL PBP2a at 10 uM by competitive assay; details: Staphylococcus aureus subsp. aureus COL
T2 sequence (whole entry): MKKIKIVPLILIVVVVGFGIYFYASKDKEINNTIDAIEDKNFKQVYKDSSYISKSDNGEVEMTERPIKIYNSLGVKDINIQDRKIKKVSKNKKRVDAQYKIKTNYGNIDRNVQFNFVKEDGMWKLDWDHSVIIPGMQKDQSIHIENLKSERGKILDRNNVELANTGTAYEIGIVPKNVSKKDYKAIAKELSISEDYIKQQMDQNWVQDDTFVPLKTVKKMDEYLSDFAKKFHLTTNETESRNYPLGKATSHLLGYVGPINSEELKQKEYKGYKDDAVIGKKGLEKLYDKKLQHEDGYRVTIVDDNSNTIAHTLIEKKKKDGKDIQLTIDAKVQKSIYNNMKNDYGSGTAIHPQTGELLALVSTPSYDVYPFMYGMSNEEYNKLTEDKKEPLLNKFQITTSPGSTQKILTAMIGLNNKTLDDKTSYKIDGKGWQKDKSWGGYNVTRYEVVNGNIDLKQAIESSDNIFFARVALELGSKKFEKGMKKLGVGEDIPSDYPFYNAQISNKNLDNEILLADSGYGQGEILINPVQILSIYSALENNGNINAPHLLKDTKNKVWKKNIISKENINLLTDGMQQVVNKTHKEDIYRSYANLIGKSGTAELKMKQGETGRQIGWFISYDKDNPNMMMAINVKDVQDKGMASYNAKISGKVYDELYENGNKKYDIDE
Method in brief: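 Purified soluble PBP 2A (mecA expressed in E. coli, 97% pure) at 0.8 µM, preincubated with drug 30 min at 30°C. Then 20 µM Bocillin FL added for 10 min at 37°C, quenched with SDS-PAGE buffer and boiled. Drug range 0.5–20 µM; for IC50, BPR 0.5–200 µM or oxacillin 5–6,000 µM. Curve fitting.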

Structure (SMILES): Nc1nc(/C(=N/O)C(=O)N[C@@H]2C(=O)N3C(C(=O)O)=C(/C=C4\CCN([C@@H]5CCNC5)C4=O)CS[C@H]23)ns1 [CEFTOBIPROLE]
- MIC (Staphylococcus aureus [1]): 1.5 µg/mL (≈ 2.81 µM)
- MIC (Staphylococcus aureus [2]): 0.8 µg/mL (≈ 1.5 µM)
- MIC (Staphylococcus aureus [3]): 1.5 µg/mL (≈ 2.81 µM)
- Activity (Staphylococcus aureus [4]): 1.5 µg/mL
- Activity (Staphylococcus aureus [5]): 3 µg/mL
- Activity (Staphylococcus aureus [6]): 1.5 µg/mL
- Activity [7]: Active
- MIC (Staphylococcus aureus [8]): 1.5 µg/mL (≈ 2.81 µM)
- Activity (Staphylococcus aureus [9]): 3 µg/mL
- Activity (Staphylococcus aureus [10]): 0.8 µg/mL
- Activity (Staphylococcus aureus [11]): Active
- Activity (Staphylococcus aureus [12]): 1.5 µg/mL
- MIC (Staphylococcus aureus [13]): 3 µg/mL (≈ 5.61 µM)
- Activity (Staphylococcus aureus [14]): 1.5 µg/mL
- Activity (Staphylococcus aureus [15]): 1.5 µg/mL
- Activity (Staphylococcus aureus [16]): 3 µg/mL
- Activity (Staphylococcus aureus [17]): 1.5 µg/mL
- MIC (Staphylococcus aureus [18]): 1.5 µg/mL (≈ 2.81 µM)
- Activity (Staphylococcus aureus [19]): 6 µg/mL
- Activity (Staphylococcus aureus [20]): 0.8 µg/mL
- inhibition [21]: 66%

Reference: ChEMBL document CHEMBL1275462 (Antimicrob Agents Chemother, 2008)
